From ChEMBL document CHEMBL3259553 (J Med Chem, 2014)
Active and inactive are the calls of the source. No cut-off for these calls is given here.

Columns and labels:
[1] = system: Homo sapiens; assay: Toxicity in healthy human with mildly elevated LDL-C level assessed as effect on free T3 level at 100 to 200 mg, po qd for 2 weeks; assay type: organism-based; settings: in vivo, 336 h
How it was run: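 Healthy subjects with LDL-C >110 mg/dL received once daily oral doses for 2 weeks in a multiple ascending dose study. Free T3, free T4 and TSH were compared with placebo.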

[2] = system: Homo sapiens; assay: Antidyslipidemic activity in healthy human with mildly elevated LDL-C level assessed as reduction in triglyceride at 50 to 200 mg, po qd for 2 weeks by multiple ascending dose study relative to placebo control; assay type: functional; set-up: scale not given: the % may be the effect or the level left
How it was run: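 Multiple ascending dose study lasting 2 weeks, run after a single ascending dose study. Healthy subjects with LDL-C >110 mg/dL took oral doses once daily from 5 to 200 mg. Safety, thyroid axis measures (free T4, free T3, TSH), heart rate, QT and liver enzymes were monitored. Lipid changes were compared with placebo.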

[3] = system: Homo sapiens; assay: Toxicity in healthy human with mildly elevated LDL-C level assessed as effect on vital signs at 5 to 200 mg, po qd for 2 weeks by multiple ascending dose study; assay type: organism-based; settings: in vivo, 336 h
How it was run: (§1)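 Multiple ascending dose study after single ascending dose study. Healthy subjects with LDL-C >110 mg/dL received once daily oral doses of 5 to 200 mg for 2 weeks. Safety and tolerability were assessed, covering QT interval, heart rate, vital signs and liver enzymes.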

[4] = organism: Oryctolagus cuniculus; assay: Antidyslipidemic activity in hypercholesterolemic rabbit model assessed as reduction in non-HDL-C level; assay type: functional, organism-based
[5] = target: Cytochrome P450 3A4 (Homo sapiens, UniProt P08684); assay: Inhibition of CYP3A4 (unknown origin); assay type: ADME
Sequence of Cytochrome P450 3A4 (P08684 whole entry): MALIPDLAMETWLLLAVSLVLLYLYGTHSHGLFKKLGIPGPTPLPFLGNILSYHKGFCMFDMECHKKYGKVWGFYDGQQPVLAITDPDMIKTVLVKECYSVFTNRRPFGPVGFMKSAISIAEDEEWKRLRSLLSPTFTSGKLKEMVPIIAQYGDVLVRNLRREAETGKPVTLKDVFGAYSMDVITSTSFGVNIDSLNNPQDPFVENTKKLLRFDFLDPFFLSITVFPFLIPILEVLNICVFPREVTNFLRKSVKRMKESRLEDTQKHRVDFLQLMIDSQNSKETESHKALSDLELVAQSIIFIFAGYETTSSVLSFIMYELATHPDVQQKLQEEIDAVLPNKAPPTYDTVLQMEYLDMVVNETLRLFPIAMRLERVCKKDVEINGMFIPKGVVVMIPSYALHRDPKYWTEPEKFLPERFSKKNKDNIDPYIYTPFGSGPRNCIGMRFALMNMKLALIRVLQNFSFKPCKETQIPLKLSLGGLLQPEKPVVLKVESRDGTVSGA

[6] = Volume of distribution at steady state in rat at 5 mg/kg, iv; assay type: ADME, organism-based; set-up: dose 5 mg/kg, route intravenous; settings: in vivo, read-out: Vdss
How it was run: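 Rats, N = 3, dosed iv at 5 mg/kg in parallel with a 5 mg/kg oral suspension. Pharmacokinetic parameters are mean values with SD.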

[7] = Intrinsic clearance in human hepatocytes assessed per million cells; assay type: ADME, cell-based, Hepatocyte; settings: read-out: CLH
[8] = Clearance in rat at 5 mg/kg, iv; assay type: ADME, organism-based; set-up: dose 5 mg/kg, route intravenous; settings: in vivo
How it was run: (§2)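 Rat pharmacokinetics after a 5 mg/kg dose given iv, or given orally as a suspension. Values are means with SD from N = 3 rats.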

[9] = Plasma concentration in thyroidectomized rat at 5 mg/kg, ip measured after 6 hrs; assay type: ADME, organism-based; set-up: dose 5 mg/kg, route intraperitoneal
How it was run: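 Thyroidectomized rats were dosed intraperitoneally at 5, 20 or 37.5 mg/kg, with 4 rats per group. Vehicle was 4% DMSO, 15% PEG-400 and 81% of 30% HPBCD in phosphate buffer. Cardiac α-MHC hnRNA, in arbitrary units, and plasma concentration were measured 6 h after dosing. Comparators were untreated thyroidectomized rats and euthyroid rats.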

[10] = system: Mus musculus; assay: Toxicity in diet-induced obese C57Bl/6J mouse model assessed as effect on bone mineral density at 0.3 to 10 mg/kg, po administered daily for 23 days; assay type: organism-based; set-up: dose 0.3-10 mg/kg, route oral; settings: in vivo
How it was run: (§3)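 C57Bl/6J mice aged six weeks were fed a high fat diet for 34 weeks. Body weight and food intake were monitored. BMD and body composition were assessed on day 22, and laboratory assessments were made at study end.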

[11] = Tmax in rat at 5 mg/kg, po; assay type: ADME, organism-based; set-up: dose 5 mg/kg, route oral; settings: in vivo; how it was run: as §2
[12] = system: Mus musculus; assay: Toxicity in diet-induced obese C57Bl/6J mouse model assessed as effect on kidney size at 0.3 to 10 mg/kg, po administered daily for 23 days; assay type: organism-based; set-up: dose 0.3-10 mg/kg, route oral; settings: in vivo; how it was run: as §3
[13] = organism: Oryctolagus cuniculus; assay: Toxicity in hypercholesterolemic rabbit model assessed as effect on central thyroid axis; assay type: organism-based; settings: in vivo
[14] = system: Homo sapiens; assay: Toxicity in healthy human with mildly elevated LDL-C level assessed as effect on effect on liver enzymes at 5 to 200 mg, po qd for 2 weeks by multiple ascending dose study; assay type: organism-based; settings: in vivo, 336 h; how it was run: as §1

## CC(C)c1cc(Oc2c(Cl)cc(-n3nc(C#N)c(=O)[nH]c3=O)cc2Cl)n[nH]c1=O [RESMETIROM]
[1]
  Activity: Non-toxic
[2]
  Activity: <=60%
[3]
  Activity: Non-toxic
[4]
  Activity: Active
[5]
  IC50: > 50 µM
[6]
  Vd: 0.422 L/kg
[7]
  hepatocyte CLint: 1.04 µL/min/1e6 cells
[8]
  clearance: 2.35 mL/min/kg
[9]
  concentration at 6 h: 15.4 µM
[10]
  Activity: Non-toxic
[11]
  Tmax: 6 h
[12]
  Activity: Non-toxic
[13]
  Activity: Non-toxic
[14]
  Activity: Non-toxic
